{
  "source": "ChEMBL document CHEMBL3045357",
  "about": "“DNA adducts as biomarkers for oxidative and genotoxic stress from pesticides in crop plants” (J Agric Food Chem, 2008)",
  "type_in_all_cases": "organism-based",
  "details_in_all_cases": "in vivo, other, 336 h",
  "key": {"Vitis vinifera [1]": {"system": "Vitis vinifera", "test": "Genotoxicity in Vitis vinifera exposed to compound through spray 4 times over 2 weeks assessed as relative adduct level A3 measured per 10^9 nucleotides using [32P]labeling based autoradiography relative to untreated control", "summary_of_the_method": "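Plants grown 2-6 weeks, groups of 2-4 sprayed four times over 2 weeks with label-rate formulations; water-sprayed controls. Leaf DNA kit-extracted. 10 µg DNA digested with micrococcal nuclease/spleen phosphodiesterase 4 h at 37 °C. NP1-enriched, then labeled with [γ-32P]ATP/T4 kinase 45 min at 37 °C. 2D PEI-cellulose TLC, imager readout. Samples spiked with 50 fmol HX-dG standard.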"}, "Vitis vinifera [2]": {"system": "Vitis vinifera", "test": "Genotoxicity in Vitis vinifera exposed to compound through spray 4 times over 2 weeks assessed as relative adduct level A2 measured per 10^9 nucleotides using [32P]labeling based autoradiography relative to untreated control", "summary_of_the_method": "(§1)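 Plants (2–6 weeks grown), groups of 2–4, sprayed 4 times over 2 weeks with formulations diluted per label (chlorothalonil 1:256, carbaryl 1:64 in water); controls water-sprayed. DNA from 1 g leaf via DNeasy Maxi kit. 10 µg DNA digested with micrococcal nuclease/spleen phosphodiesterase (4 h, 37 °C), NP1-enriched (45 min, 37 °C), labelled with [γ-32P]ATP/T4 kinase (45 min, 37 °C).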"}, "Vitis vinifera [3]": {"system": "Vitis vinifera", "test": "Genotoxicity in Vitis vinifera exposed to compound through spray 4 times over 2 weeks assessed as relative adduct level A1 measured per 10^9 nucleotides using [32P]labeling based autoradiography relative to untreated control", "summary_of_the_method": "as §1"}, "Cucumis sativus [4]": {"system": "Cucumis sativus", "test": "Genotoxicity in Cucumis sativus (cucumber) exposed to compound through spray 4 times over 2 weeks assessed as relative adduct level A3 measured per 10^9 nucleotides using HX-dG internal standard using [32P]labeling based autoradiography relative to untreated control", "summary_of_the_method": "as §1"}, "Cucumis sativus [5]": {"system": "Cucumis sativus", "test": "Genotoxicity in Cucumis sativus (cucumber) exposed to compound through spray 4 times over 2 weeks assessed as relative adduct level A2 measured per 10^9 nucleotides using HX-dG internal standard using [32P]labeling based autoradiography relative to untreated control", "summary_of_the_method": "as §1"}, "Cucumis sativus [6]": {"system": "Cucumis sativus", "test": "Genotoxicity in Cucumis sativus (cucumber) exposed to compound through spray 4 times over 2 weeks assessed as relative adduct level A1 measured per 10^9 nucleotides using HX-dG internal standard using [32P]labeling based autoradiography relative to untreated control", "summary_of_the_method": "as §1"}, "Cucumis sativus [7]": {"system": "Cucumis sativus", "test": "Genotoxicity in Cucumis sativus (cucumber) exposed to compound through spray 4 times over 2 weeks assessed as relative adduct level A3 measured per 10^9 nucleotides using [32P]labeling based autoradiography relative to untreated control", "summary_of_the_method": "as §1"}, "Cucumis sativus [8]": {"system": "Cucumis sativus", "test": "Genotoxicity in Cucumis sativus (cucumber) exposed to compound through spray 4 times over 2 weeks assessed as relative adduct level A2 measured per 10^9 nucleotides using [32P]labeling based autoradiography relative to untreated control", "summary_of_the_method": "as §1"}, "Cucumis sativus [9]": {"system": "Cucumis sativus", "test": "Genotoxicity in Cucumis sativus (cucumber) exposed to compound through spray 4 times over 2 weeks assessed as relative adduct level A1 measured per 10^9 nucleotides using [32P]labeling based autoradiography relative to untreated control", "summary_of_the_method": "as §1"}, "Phaseolus vulgaris [10]": {"system": "Phaseolus vulgaris", "test": "Genotoxicity in Phaseolus vulgaris (bush beans) exposed to compound through spray 4 times over 2 weeks assessed as relative adduct level A6 measured per 10^9 nucleotides using HX-dG internal standard using [32P]labeling based autoradiography relative to untreated control", "summary_of_the_method": "as §1"}, "Phaseolus vulgaris [11]": {"system": "Phaseolus vulgaris", "test": "Genotoxicity in Phaseolus vulgaris (bush beans) exposed to compound through spray 4 times over 2 weeks assessed as relative adduct level A5 measured per 10^9 nucleotides using HX-dG internal standard using [32P]labeling based autoradiography relative to untreated control", "summary_of_the_method": "as §1"}, "Phaseolus vulgaris [12]": {"system": "Phaseolus vulgaris", "test": "Genotoxicity in Phaseolus vulgaris (bush beans) exposed to compound through spray 4 times over 2 weeks assessed as relative adduct level A4 measured per 10^9 nucleotides using HX-dG internal standard using [32P]labeling based autoradiography relative to untreated control", "summary_of_the_method": "as §1"}, "Phaseolus vulgaris [13]": {"system": "Phaseolus vulgaris", "test": "Genotoxicity in Phaseolus vulgaris (bush beans) exposed to compound through spray 4 times over 2 weeks assessed as relative adduct level A3 measured per 10^9 nucleotides using HX-dG internal standard using [32P]labeling based autoradiography relative to untreated control", "summary_of_the_method": "as §1"}, "Phaseolus vulgaris [14]": {"system": "Phaseolus vulgaris", "test": "Genotoxicity in Phaseolus vulgaris (bush beans) exposed to compound through spray 4 times over 2 weeks assessed as relative adduct level A2 measured per 10^9 nucleotides using HX-dG internal standard using [32P]labeling based autoradiography relative to untreated control", "summary_of_the_method": "as §1"}, "Phaseolus vulgaris [15]": {"system": "Phaseolus vulgaris", "test": "Genotoxicity in Phaseolus vulgaris (bush beans) exposed to compound through spray 4 times over 2 weeks assessed as relative adduct level A1 measured per 10^9 nucleotides using HX-dG internal standard using [32P]labeling based autoradiography relative to untreated control", "summary_of_the_method": "as §1"}, "Phaseolus vulgaris [16]": {"system": "Phaseolus vulgaris", "test": "Genotoxicity in Phaseolus vulgaris (bush beans) exposed to compound through spray 4 times over 2 weeks assessed as relative adduct level A6 measured per 10^9 nucleotides using [32P]labeling based autoradiography relative to untreated control", "summary_of_the_method": "as §1"}, "Phaseolus vulgaris [17]": {"system": "Phaseolus vulgaris", "test": "GenoToxicity in Phaseolus vulgaris (bush beans) exposed to compound through spray 4 times over 2 weeks assessed as relative adduct level A5 measured per 10^9 nucleotides using [32P]labeling based autoradiography relative to untreated control", "summary_of_the_method": "as §1"}, "Phaseolus vulgaris [18]": {"system": "Phaseolus vulgaris", "test": "Genotoxicity in Phaseolus vulgaris (bush beans) exposed to compound through spray 4 times over 2 weeks assessed as relative adduct level A4 measured per 10^9 nucleotides using [32P]labeling based autoradiography relative to untreated control", "summary_of_the_method": "as §1"}, "Phaseolus vulgaris [19]": {"system": "Phaseolus vulgaris", "test": "Genotoxicity in Phaseolus vulgaris (bush beans) exposed to compound through spray 4 times over 2 weeks assessed as relative adduct level A3 measured per 10^9 nucleotides using [32P]labeling based autoradiography relative to untreated control", "summary_of_the_method": "as §1"}, "Phaseolus vulgaris [20]": {"system": "Phaseolus vulgaris", "test": "Genotoxicity in Phaseolus vulgaris (bush beans) exposed to compound through spray 4 times over 2 weeks assessed as relative adduct level A2 measured per 10^9 nucleotides using [32P]labeling based autoradiography relative to untreated control", "summary_of_the_method": "as §1"}, "Phaseolus vulgaris [21]": {"system": "Phaseolus vulgaris", "test": "Genotoxicity in Phaseolus vulgaris (bush beans) exposed to compound through spray 4 times over 2 weeks assessed as relative adduct level A1 measured per 10^9 nucleotides using [32P]labeling based autoradiography relative to untreated control", "summary_of_the_method": "as §1"}, "Glycine max [22]": {"system": "Glycine max", "test": "Genotoxicity in Glycine max (soybean) exposed to compound through spray 4 times over 2 weeks assessed as relative adduct level A6 measured per 10^9 nucleotides using HX-dG internal standard using [32P]labeling based autoradiography relative to untreated control", "summary_of_the_method": "as §1"}, "Glycine max [23]": {"system": "Glycine max", "test": "Genotoxicity in Glycine max (soybean) exposed to compound through spray 4 times over 2 weeks assessed as relative adduct level A5 measured per 10^9 nucleotides using HX-dG internal standard using [32P]labeling based autoradiography relative to untreated control", "summary_of_the_method": "as §1"}, "Glycine max [24]": {"system": "Glycine max", "test": "Genotoxicity in Glycine max (soybean) exposed to compound through spray 4 times over 2 weeks assessed as relative adduct level A4 measured per 10^9 nucleotides using HX-dG internal standard using [32P]labeling based autoradiography relative to untreated control", "summary_of_the_method": "as §1"}, "Glycine max [25]": {"system": "Glycine max", "test": "Genotoxicity in Glycine max (soybean) exposed to compound through spray 4 times over 2 weeks assessed as relative adduct level A3 measured per 10^9 nucleotides using HX-dG internal standard using [32P]labeling based autoradiography relative to untreated control", "summary_of_the_method": "as §1"}},
  "data": [
    {"smiles": "N#Cc1c(Cl)c(Cl)c(Cl)c(C#N)c1Cl", "note": "[CHLOROTHALONIL]", "values": [
      {"measurement": "Activity", "setting": "Vitis vinifera [1]", "result": 155},
      {"measurement": "Activity", "setting": "Vitis vinifera [2]", "result": 66},
      {"measurement": "Activity", "setting": "Vitis vinifera [3]", "result": 36},
      {"measurement": "Activity", "setting": "Cucumis sativus [4]", "result": 10667, "unit": "cpm"},
      {"measurement": "Activity", "setting": "Cucumis sativus [5]", "result": 12506, "unit": "cpm"},
      {"measurement": "Activity", "setting": "Cucumis sativus [6]", "result": 5420, "unit": "cpm"},
      {"measurement": "Activity", "setting": "Cucumis sativus [7]", "result": 229},
      {"measurement": "Activity", "setting": "Cucumis sativus [8]", "result": 268},
      {"measurement": "Activity", "setting": "Cucumis sativus [9]", "result": 116},
      {"measurement": "Activity", "setting": "Phaseolus vulgaris [10]", "result": 6051, "unit": "cpm"},
      {"measurement": "Activity", "setting": "Phaseolus vulgaris [11]", "result": 4410, "unit": "cpm"},
      {"measurement": "Activity", "setting": "Phaseolus vulgaris [12]", "result": 2814, "unit": "cpm"},
      {"measurement": "Activity", "setting": "Phaseolus vulgaris [13]", "result": 5038, "unit": "cpm"},
      {"measurement": "Activity", "setting": "Phaseolus vulgaris [14]", "result": 5697, "unit": "cpm"},
      {"measurement": "Activity", "setting": "Phaseolus vulgaris [15]", "result": 5901, "unit": "cpm"},
      {"measurement": "Activity", "setting": "Phaseolus vulgaris [16]", "result": 174},
      {"measurement": "Activity", "setting": "Phaseolus vulgaris [17]", "result": 127},
      {"measurement": "Activity", "setting": "Phaseolus vulgaris [18]", "result": 81},
      {"measurement": "Activity", "setting": "Phaseolus vulgaris [19]", "result": 145},
      {"measurement": "Activity", "setting": "Phaseolus vulgaris [20]", "result": 164},
      {"measurement": "Activity", "setting": "Phaseolus vulgaris [21]", "result": 169},
      {"measurement": "Activity", "setting": "Glycine max [22]", "result": 16472, "unit": "cpm"},
      {"measurement": "Activity", "setting": "Glycine max [23]", "result": 4613, "unit": "cpm"},
      {"measurement": "Activity", "setting": "Glycine max [24]", "result": 6823, "unit": "cpm"},
      {"measurement": "Activity", "setting": "Glycine max [25]", "result": 6932, "unit": "cpm"}
    ]}
  ]
}
